Bioassay records: PubChem BioAssay, SRMLSC
H69AR inhibit: growth inhibitors of human H69AR lung tumor cells. H69AR lung tumor viability, ATP luminescence, 72 h; stronger effect = lower value. viability, % at 10 µM. actives 6% (n = 85,000). AID 598;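 active = viability at or below 40%; inactive = viability above 40%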;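 note: multidrug resistant small cell line overexpressing MRP-1 efflux transporter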
HCT116 bCat-KO: beta-catenin-lacking colon tumor cell growth suppression; HCT116 beta-catenin knockout viability, CellTiter-Glo, 60 h; stronger effect = lower value; viability, % at 10 µM; actives 1.5% (n = 140,000); AID 818;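 active = viability at or under a set limit, the compound median less 4 SD, cut at about 6% in these data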
Lung fibro prol: blocks proliferation of human lung fibroblasts | LL 47 human lung fibroblast viability, ATP luminescence; stronger effect = lower value | viability, % at 10 µM | actives 1.1% (n = 85,000) | AID 719;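 active = viability at or below 50% in the single dose screen; inactive = viability above 50%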;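 note: compound exposure lasted 72 h before the ATP readout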
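Test system: LL 47 human lung fibroblasts / Incubation: 72 h compound exposure at 37 °C after overnight plating / Technique: luminescent ATP detection, CellTiter-Glo / Compound dosing: 0.1% DMSO in all compound wells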
PTEN del growth: suppresses growth of cells with PTEN deletion | AID 827 | HCT116 PTEN-null viability, CellTiter-Glo, 60 h; stronger effect = lower value | viability, % at 10 µM | actives 1.2% (n = 140,000);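 active = viability at or below a set limit, 4 SD under the median of all tested compounds, cut at about 3.7% in these data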;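 note: PTEN knockout HCT116 line with beta catenin targeted HCT116 as companion control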
HUVEC prolif 384: inhibitors of human endothelial cell proliferation; HUVEC proliferation, CellTiter-Glo luminescence, 72 h; stronger effect = lower value; viability, % at 10 µM (by protocol); actives 1.1% (n = 86,000);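 active = viability at or below 30%; inactive = viability above 30%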
Each line names hits and unclear results; the compound was inactive in the other large screens. Only a selection was taken, and hits are over-represented in it overall.

Cc1oc2ccc(NS(=O)(=O)c3cccc4cccnc34)cc2c1C(=O)OC(C)C	none (no result: H69AR inhibit, Lung fibro prol, HUVEC prolif 384)
CCc1ccc(-c2nc(CN3CCC(C(=O)N4CCN(c5ccccc5)CC4)CC3)c(C)o2)cc1	H69AR inhibit 1.2, HCT116 bCat-KO 2.0, PTEN del growth 2.4, HUVEC prolif 384 3.5
Cc1ccc2nc(SCC(=O)Nc3cc(C(F)(F)F)ccc3N3CCOCC3)[nH]c2c1	H69AR inhibit 12, Lung fibro prol 40, HUVEC prolif 384 29
COc1ccc(CCC(=O)Nc2cc(Cl)ccc2OC)cc1	H69AR inhibit 24
C/C(CCN1CCc2nc(-c3ccccc3)c(-c3ccccc3)cc2C1)=N\O[C@@H](C)c1cn([C@H](CO)Cc2ccccc2)nn1	none (no result: H69AR inhibit, Lung fibro prol, HUVEC prolif 384)
COc1ccc(OC)c(Nc2nc(-c3sc(C)nc3C)cs2)c1	H69AR inhibit 26
O=C(CSC1=NCCS1)Nc1nc2c(s1)CCCC2	H69AR inhibit 17
CCOC(=O)c1nnc(-c2ccccc2)nc1NCc1ccccc1	none (no result: H69AR inhibit, Lung fibro prol, HUVEC prolif 384)
CC(C)n1nnc2c(=O)oc3ccccc3c21	none (no result: H69AR inhibit, Lung fibro prol, HUVEC prolif 384)
CCOC(=O)c1ccc2c(c1)nc(SCC(=O)c1cc3ccccc3o1)n2CC	none
COc1cccc(-c2nc(NC(C)(C)C)c3ccccc3n2)c1O	H69AR inhibit 33
O=C(NO)c1ccc(C(=O)N(C2CCCCC2)C2CCCCC2)cc1	H69AR inhibit 13.7
O=C(Nc1ccccc1N1CCOCC1)c1cc(-c2ccco2)nc2ccccc12	H69AR inhibit 5.8
COc1ccc(Nc2nc(N3CCCCC3)nc3ccccc23)c(OC)c1	H69AR inhibit 9.0
CCOC(=O)N1CCN(C(=O)C(=O)NNC(=O)COc2ccc(Cl)cc2)CC1	none (no result: H69AR inhibit, Lung fibro prol, HUVEC prolif 384)
COC(=O)c1sccc1NC(=O)c1c(C)c(-c2cccc(Cl)c2)nc2ccccc12	none (no result: H69AR inhibit, Lung fibro prol, HUVEC prolif 384)
COC(=O)C(CC(=O)c1ccc(Br)cc1)n1ccnc1 (stereo not drawn)	HCT116 bCat-KO 2.6, Lung fibro prol 28, PTEN del growth 2.7
Cc1ccc2[nH]c(C)c(/C=N/Nc3nc4ccccc4s3)c2c1	H69AR inhibit 4.6, HCT116 bCat-KO 1.6, PTEN del growth 1.1
CCCCOC(=O)C1=C(C)NC(=O)NC1c1ccc([N+](=O)[O-])s1 (stereo not drawn)	none (no result: H69AR inhibit, Lung fibro prol, HUVEC prolif 384)
CCOC(=O)Cc1csc(SCC(=O)Nc2cc(Cl)ccc2Oc2ccccc2)n1	none
Cc1nn(-c2ccccc2)c(Cl)c1CN(C(=O)CCl)c1cccc2ccccc12	HCT116 bCat-KO 1.8, PTEN del growth 1.4 (no result: H69AR inhibit, Lung fibro prol, HUVEC prolif 384)
Cc1sc2ncnc(Sc3nnnn3-c3ccccc3)c2c1C	H69AR inhibit 0.9, Lung fibro prol 10, HUVEC prolif 384 26
CC(C)c1ccc(C(=O)NNC(=O)C2CC=CCC2C(=O)O)cc1 (stereo not drawn)	none (no result: H69AR inhibit, Lung fibro prol, HUVEC prolif 384)
CC1CC(C)CN(CC(=O)N2CCCc3c2c(=O)oc2ccc(OCc4ccccc4)cc32)C1 (stereo not drawn)	HCT116 bCat-KO 3.5
CCOC(=O)N1CCN(c2cc3[nH]c(=S)[nH]c3cc2F)CC1	none
CCOC(=O)CSc1nc2cc(OC)ccc2cc1C#N	none
Brc1ccccc1-c1csnn1	none (no result: H69AR inhibit, Lung fibro prol, HUVEC prolif 384)
CCOC(=O)c1ccccc1NC(=O)CN1CCC(n2nnc3cc(F)ccc32)CC1	H69AR inhibit 27 (no result: HCT116 bCat-KO, PTEN del growth)
O=C(Nc1ccc(N2CCN(C(=O)c3ccccc3)CC2)c(Cl)c1)c1ccc(Br)o1	none (no result: H69AR inhibit, Lung fibro prol, HUVEC prolif 384)
FC(F)(F)c1cccc(Oc2nc(-c3ccccc3)nnc2C(F)(F)F)c1	none (no result: H69AR inhibit, Lung fibro prol, HUVEC prolif 384)
Cc1c(C(=O)OCc2ccccc2)[nH]c2c1C(=O)CC(c1ccco1)C2 (stereo not drawn)	H69AR inhibit 26, Lung fibro prol 27, HUVEC prolif 384 22
O=C(CC(=O)c1cc(Cl)ccc1O)c1ccccc1	H69AR inhibit 11, Lung fibro prol 40
CCCNC(=O)N1CCN(S(=O)(=O)c2ccc(C)c(C)c2)CC1	none (no result: HCT116 bCat-KO, PTEN del growth)
CCN(CC)C(=O)CNc1ccc(C(F)(F)F)cc1[N+](=O)[O-]	none (no result: H69AR inhibit, Lung fibro prol, HUVEC prolif 384)
Cc1ccc2nc(/C(C#N)=C\c3ccc(Oc4ccc(C(F)(F)F)cc4[N+](=O)[O-])cc3)[nH]c2c1	none (no result: H69AR inhibit, Lung fibro prol, HUVEC prolif 384)
Cc1nc(N2CCN(Cc3ccc4c(c3)OCO4)CC2)c2oc3ccccc3c2n1	H69AR inhibit 23 (no result: HCT116 bCat-KO, PTEN del growth)
COc1ccc2nc(NC(C)=O)sc2c1	none
C/C(=N/NC(=O)Cc1cccs1)c1ccco1	none (no result: H69AR inhibit, Lung fibro prol, HUVEC prolif 384)
CN1CC(=O)NC1=NC(=O)c1cc(F)c(F)cc1Cl	none
Cc1ccc(Cl)c(OC(=O)c2nn(C(C)C)c(=O)c3ccccc23)c1	none (no result: H69AR inhibit, Lung fibro prol, HUVEC prolif 384)
OC1C2CN3CCN(C2)CC1(Cc1ccccc1)C3 (stereo not drawn)	HCT116 bCat-KO 1.4, PTEN del growth 0.7
COc1ccc(OC)c(N=C(C)C2=C(O)COC2=O)c1	H69AR inhibit 22
Cc1cc(Br)ccc1OCCn1ccnc1	none (no result: H69AR inhibit, Lung fibro prol, HUVEC prolif 384)
